NF-kB expr up: NF-kB expression increase, human neuronal cells. NF-kB reporter expression; active compounds read high. fold change at 12.5 µM. 190,000 compounds, 1.6% hits. AID 1239; in the data active means fold change above about 3.3
FLuc stim CS: affects firefly luciferase, flagging false hits in luciferase stimulation screens; P08659; ATPlite luciferase biochemical, luminescence, 10 min; 0 = ATP-free wells, 1 = DMSO control; activation factor at 10 µM; 200,000 tested, under 10 active; AID 1027;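 active means luciferase activation factor, scaled between plate controls, of at least 2 with compound at 10 µM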
Target sequence (P08659 whole entry, looked up): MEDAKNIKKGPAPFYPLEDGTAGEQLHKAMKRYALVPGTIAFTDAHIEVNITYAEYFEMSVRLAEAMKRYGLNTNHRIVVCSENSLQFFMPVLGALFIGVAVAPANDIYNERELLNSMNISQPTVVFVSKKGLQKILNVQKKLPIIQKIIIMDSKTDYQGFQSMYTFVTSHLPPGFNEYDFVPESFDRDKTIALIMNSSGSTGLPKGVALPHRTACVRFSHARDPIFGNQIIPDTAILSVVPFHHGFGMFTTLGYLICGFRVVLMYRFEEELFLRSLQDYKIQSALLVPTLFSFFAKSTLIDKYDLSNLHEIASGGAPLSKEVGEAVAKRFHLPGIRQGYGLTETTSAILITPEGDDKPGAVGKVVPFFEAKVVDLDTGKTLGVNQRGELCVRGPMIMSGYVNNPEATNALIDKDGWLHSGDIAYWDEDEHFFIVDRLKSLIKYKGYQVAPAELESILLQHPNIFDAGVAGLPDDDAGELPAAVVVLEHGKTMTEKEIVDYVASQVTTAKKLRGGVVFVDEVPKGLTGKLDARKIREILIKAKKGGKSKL
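assay system = Luciferase/luciferin detection reagent, cell-free biochemical luciferase assay | also added = ATP substrate | times = 10 min post-reagent at room temperature | measured by = luminescence from luciferase reaction | measure = luciferase activation, seen as luminescence increase over controls | benchmarks = low control with PBS replacing ATP, high control enzyme plus ATP without compound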
Pf gamet viab: P. falciparum stage V gametocyte viability inhibition. inhibition, % at 10.9 µM. P. falciparum stage V gametocytes, ATP luminescence, 24 h. 150,000 compounds, 0.065% hits. AID 743093;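 active means inhibition above the mean plus 3 SD of compounds within the control limits, set per campaign, cut at about 38% in these data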;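 further: 0% = DMSO wells and 100% = medium only without gametocytes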
FLuc inh counter: inhibits firefly luciferase, flagging false hits in luciferase inhibition screens. P08659. ATPLite firefly luciferase biochemical luminescence, 10 min. inhibition, % at 10 µM. 200,000 compounds, 1.5% hits. AID 1006;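 active means inhibition above about 50% when tested at 10 µM, limit read from the data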
STAT1 act: increases IFN-gamma driven STAT1 reporter signal. NIH 3T3 STAT1-luciferase reporter, luminescence; 100% = IFN-gamma alone, no compound. activation (% of control), % at 5.5 µM. 200,000 compounds, 2.6% hits;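 active means activation above the screen-wide mean activation plus 3 SD, cut at about 130% in these data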;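 further: raw ratio to IFN-gamma control signal so 100% means no change and 0% no light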
APP 5'UTR act: APP 5'UTR luciferase reporter activation; SH-SY5Y APP 5'UTR luciferase reporter, luminescence; zero percent = DMSO vehicle wells; activation, % at 2 µM; 190,000 compounds, 1% hits;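 active means activation above a set limit, based on mean plus 3 SD of controls, cut at about 140% in these data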
STAT1 act conf: STAT1 activation, confirmation assay; shares compounds with STAT1 act; NIH 3T3 STAT1-luciferase reporter, IFN-gamma potentiation, luminescence; 100% = IFN-gamma EC80 alone, no compound; activation (% of control), % at 5.7 µM; 1,200 compounds, 97% hits; AID 1262;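 active means activation above a set limit carried over from the earlier primary STAT1 screen, cut at about 140% in these data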;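 further: simple ratio to median IFN-gamma plus DMSO wells so 0% means no light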
NFkB act STAT1ct: activates NF-kappaB, counter-screen to STAT1 activators. HEK293T NF-kB luciferase reporter, TNF-alpha stimulated, luminescence; 100% = TNF-alpha with vehicle only. 1,200 compounds, 43% hits. shares compounds with STAT1 act. activation (% of control), % at 5.7 µM;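 active means activation above the mean of solvent-only control wells plus 3 SD, set per campaign, cut at about 130% in these data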;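 further: TNF-alpha given at a submaximal dose yielding about 80% of full reporter signal; values are well signal over median control so 100% means no change and 0% no light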
STAT3 act 2: human STAT3 activation in STAT1 activator counter-screen; shares compounds with STAT1 act; U3A cells STAT3-luciferase reporter, IL-6, luminescence; cells lack STAT1; 100 = IL-6 alone, no compound effect; activation (% of control), % at 5.7 µM; 1,200 compounds, 46% hits; AID 1316;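 active means activation above the solvent-only control well mean plus 3 SD, set per plate batch, cut at about 110% in these data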;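 further: 0% = no luminescence and 100% = median IL-6 plus DMSO wells; higher means more STAT3 reporter activation so hits are non-selective activators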
An asterisk follows results filed as active; x = no result shown. A selection: hits, their analogues and other compounds. The true share with any hit is near 3.5%.

SMILES	NF-kB expr up	FLuc stim CS	Pf gamet viab	FLuc inh counter	STAT1 act	APP 5'UTR act	STAT1 act conf	NFkB act STAT1ct	STAT3 act 2
CCc1ccc(Nc2ncc3c(n2)CC(C)CC3=O)cc1 (stereo unspecified)	3.5*	1	4	5	151*	173*	198*	128	107
CCCCC1(C(=O)OCC)CC(CSC(=N)N)OC1=O (stereo unspecified)	x	1	7	-2	102	26	x	x	x
CC(C)S(=O)(=O)c1cnc(N2CCOCC2)nc1N	x	x	9	x	x	x	x	x	x
COC(=O)Cc1ccc(NC(=O)c2ccc(NC(=O)c3ccco3)cc2)cc1	0.85	1	-13	0	104	-13	x	x	x
O=C(CSc1ccc(-c2ccccn2)nn1)c1ccccc1	1.6	1	-11	4	123	39	x	x	x
CCOc1ccc(/C=N/NC(=O)Nc2ccccc2)cc1	3.1	0.6	x	41	161*	105	208*	140*	121*
Cc1scc(C(=O)N/N=C/c2ccc(Cl)s2)c1C	1.2	0.6	-12	40	151*	128	181*	130	102
Fc1ccccc1Nc1nc2c(s1)CCc1ccccc1-2	7.8*	0.9	x	13	198*	164*	268*	157*	161*
CC(C)Oc1cccc(C(=O)Nc2ccc(Br)cc2F)c1	6.1*	0.5	1	48	162*	139*	209*	119	91
CCOc1cc(N2CCOCC2)c(OCC)cc1NC(=O)COC(=O)CCc1c[nH]c2ccccc12	0.84	1.1	x	-8	101	1	x	x	x
CN(Cc1ccc(F)cc1)C(=O)CCc1nnc(-c2ccccc2)o1	2.1	1	6	-2	128	21	x	x	x
Cc1ccc(/C(N)=N/OC(=O)c2ccc(F)cc2)cc1	7.9*	0.3	x	68*	153*	46	173*	135*	106
Cc1nn(C(=O)c2cccs2)c(N)c1-c1ccccc1	3.4*	0.7	x	33	162*	17	183*	137*	106
CCCCc1ccc(-c2ccc(Br)cc2)nc1	6*	0.6	x	44	155*	125	223*	126	97
Cc1ccc(N(CC(=O)N2CCN(Cc3ccccc3)CC2)S(C)(=O)=O)cc1C	x	x	-6	x	x	x	x	x	x
O=c1c(-c2ccc(Cl)cc2)cnc2n1CCS2	1.6	1	-6	0	112	39	x	x	x
COc1ccc(-c2nc3cc(NC(=S)NC(=O)Cc4ccccc4)ccc3o2)cc1	2.1	1	x	4	102	69	x	x	x
COc1ccc2c(c1OC)C(=O)N1c3cccc(Cl)c3C(=O)OC21 (stereo unspecified)	1.2	1	x	4	104	11	x	x	x
O=C(NCCc1cccs1)c1ccc(Cl)cc1	x	x	11	x	x	x	x	x	x
O=C(COc1ccc(Cl)cc1[N+](=O)[O-])NC1CCCCC1	x	0.9	-17	13	160*	114	167*	121	111*
Cc1onc(-c2ccccc2)c1C(=O)NNC(=S)NC(=O)c1ccc(Cl)cc1Cl	1	1.1	x	-6	103	0	x	x	x
Oc1[nH]c2ccccc2c1N=Nc1nc2ccccc2s1	3.7*	0.5	x	54*	155*	x	208*	136*	131*
CCN1C/C(=C/c2ccc(OC)c(O)c2)C(=O)/C(=C/c2ccc(OC)c(O)c2)C1	0.24	1	-11	0	335*	-88	109	138*	97
CCn1nc(C)c(CNC(=O)Nc2ccccc2C(=O)OC)c1C	0.96	0.7	-41	26	91	6	x	x	x
NC(=O)NS(=O)(=O)Oc1ccccc1	x	x	11	x	x	x	x	x	x
SMILES	NF-kB expr up	FLuc stim CS	Pf gamet viab	FLuc inh counter	STAT1 act	APP 5'UTR act	STAT1 act conf	NFkB act STAT1ct	STAT3 act 2
COc1ccc(Cn2c(C3CC3)nc3ccc(NC(=O)C4CC4)cc3c2=O)cc1	8.4*	0.9	x	6	209*	173*	294*	144*	124*
COc1cc(OC)cc(-c2nn[nH]n2)c1	1.1	1	1	-5	95	-16	x	x	x
Nc1ccc(-c2cn3cccnc3n2)cc1	1.3	1	11	0	115	26	x	x	x
COc1ccc(/C=N/Nc2nonc2N)c(OC)c1	1.3	0.9	x	9	113	26	x	x	x
CC1CCc2nc(/C(C#N)=C/c3ccncc3)sc2C1 (stereo unspecified)	1.1	0.8	-19	24	152*	47	160*	130	94
CC(C)(C)N1C(=O)c2ccc(C(=O)Nc3nccs3)cc2C1=O	2	0.5	3	49	154*	-11	174*	126	117*
Cc1nn2c(nc1=O)NNC2(C)C(C)(C)C (stereo unspecified)	1	1	-33	-4	99	2	x	x	x
Cc1ccc(C(=O)C(C)OC(=O)c2ccccc2[N+](=O)[O-])cc1 (stereo unspecified)	9.6*	0.3	-1	65*	181*	173*	213*	133	127*
CCc1ccc(C2=NN(C(C)=O)C(c3ccco3)C2)cc1 (stereo unspecified)	4.7*	0.8	15	15	160*	144*	178*	133	123*
Cc1cc(C(=O)Nc2sc3c(c2C#N)CCC(C)C3)cs1 (stereo unspecified)	1.8	0.9	3	8	152*	30	199*	141*	114*
CCC(NC(=O)c1cncc(Br)c1)c1ccccc1 (stereo unspecified)	x	x	-33	x	x	x	x	x	x
COc1cc(N2C(=O)C=CC2=O)c(OC)cc1Cl	x	x	-37	x	x	x	x	x	x
Cc1ccsc1C(=O)NNC(=O)C1C2C=CC(C2)C1C(=O)O (stereo unspecified)	1.4	1	-33	0	184*	154*	131*	125	106
CC(NC(=O)c1csc2ccccc12)C1CCCO1 (stereo unspecified)	0.95	1	x	-4	103	-7	x	x	x
CNC(=O)c1ccc(-c2ccc(F)cc2)s1	2.8	0.6	-27	35	119	86	x	x	x
COc1ccc(-c2nnc(SCC(=O)Nc3cc(C)on3)o2)cc1	1.2	1	0	0	97	0	x	x	x
COc1ccc(C(=O)NC(=S)Nc2ccccc2F)cc1	3	0.9	-9	8	158*	116	171*	134*	100
Clc1ccc(Nc2nc(C3CC3)cs2)cc1	5.1*	0.9	x	14	154*	180*	188*	142*	101

Source: PubChem
